Converted amounts (≈) assume the structure as drawn. “And” between values parts separate entries of the source, which are not always exact repeats. Identical values can stand only once.
Tests used:
Type in all cases: functional, cell-based
Conditions in all cases: Homo sapiens
791T cell line [1] = assay: Tested for cytotoxicity against antigen positive 791T osteosarcoma cells […]
In short: (§1)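 Cytotoxicity was measured as inhibition of [75Se]selenomethionine uptake in a microplate assay, with cells incubated continuously with drug or conjugate. Antigen-positive 791T osteosarcoma cells carry about 6 × 10⁵ antigens/cell; T-24 bladder carcinoma cells carry about 3–5% of that level. Both lines were grown as monolayers in Eagle's MEM with 10% newborn calf serum and passaged using trypsin (0.25%)/EDTA (0.5%).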

791T cell line [2] = assay: Tested for cytotoxicity against antigen positive 791T osteosarcoma cells of conjugate AH1.11 (Type H1: MSR-33); in short: as §1
791T cell line [3] = assay: Tested for cytotoxicity against antigen positive 791T osteosarcoma cells of conjugate H1.11 (Type H1: MSR-33); in short: as §1
T-24 [4] = assay: Tested for cytotoxicity against antigen negative T-24 bladder carcinoma cells having only 3-5% antigen expression; in short: as §1
T-24 [5] = assay: Tested for cytotoxicity against antigen negative T-24 bladder carcinoma cells of conjugate AH1.11 (Type H1: MSR-33); in short: as §1
T-24 [6] = assay: Tested for cytotoxicity against antigen negative T-24 bladder carcinoma cells of conjugate H1.11 (Type H1: MSR-33); in short: as §1
791T cell line [7] = assay: Tested for cytotoxicity against antigen positive 791T osteosarcoma cells […] (49% inhibition achieved at 100 micro g/mL)
791T cell line [8] = assay: Tested for cytotoxicity against antigen positive 791T osteosarcoma cells of conjugate AH1.11 (Type H2: MSR-26); in short: as §1
791T cell line [9] = assay: Tested for cytotoxicity against antigen positive 791T osteosarcoma cells of conjugate H1.11 (Type H2: MSR-26); in short: as §1
791T cell line [10] = assay: Tested for cytotoxicity against antigen positive 791T osteosarcoma cells of conjugate H1.11 (Type H2: MSR-26) (less than 20% inhibition achieved); in short: as §1
T-24 [11] = assay: Tested for cytotoxicity against antigen negative T-24 bladder carcinoma cells of conjugate AH1.11 (Type H2: MSR-26); in short: as §1
T-24 [12] = assay: Tested for cytotoxicity against antigen negative T-24 bladder carcinoma cells of conjugate H1.11 (Type H2: MSR-26); in short: as §1
C170 = assay: Tested for cytotoxicity against C170 colorectal carcinoma cell line by [75Se]selenomethionine uptake assay, in vitro
791T cell line [13] = assay: Tested for cytotoxicity against antigen positive 791T osteosarcoma cells […]; <20% inhibition achieved; in short: as §1
791T cell line [14] = assay: Tested for cytotoxicity against antigen positive 791T osteosarcoma cells of conjugate AH1.11 (Type H3: MSR-28); <20% inhibition achieved; in short: as §1
791T cell line [15] = assay: Tested for cytotoxicity against antigen positive 791T osteosarcoma cells of conjugate H1.11 (Type H3: MSR-28); <20% inhibition achieved; in short: as §1
T-24 [16] = assay: Tested for cytotoxicity against antigen negative T-24 bladder carcinoma cells of conjugate AH1.11 (Type H3: MSR-28); 20%-40% inhibition achieved; in short: as §1
T-24 [17] = assay: Tested for cytotoxicity against antigen negative T-24 bladder carcinoma cells of conjugate H1.11 (Type H3: MSR-28); <20% inhibition achieved; in short: as §1
T-24 [18] = assay: Tested for cytotoxicity against antigen negative T-24 bladder carcinoma cells having only 3-5% antigen expression; <20% inhibition achieved; in short: as §1

Row | Structure (SMILES) | IC50 (791T cell line [1]) | IC50 (T-24 [4]) | IC50 (C170) | further results
1 | O=C(O)CCC(=O)NC[C@H]1O[C@@H](n2cc(F)c(=O)[nH]c2=O)C[C@@H]1O | > 100 µg/mL and > 290 µM | 21 µg/mL and 62 µM |  | IC50 (791T cell line [2]): 0.4 µg/mL and 1.1 µM; IC50 (791T cell line [3]): 7.1 µg/mL and 20.6 µM; IC50 (T-24 [5]): 0.4 µg/mL and 1.1 µM; IC50 (T-24 [6]): 5.7 µg/mL and 16.6 µM
2 | O=C(O)/C=C/C(=O)NC[C@H]1O[C@@H](n2cc(F)c(=O)[nH]c2=O)C[C@@H]1O | 110 µg/mL (≈ 320 µM) | 79 µg/mL and 231 µM |  | IC50 (791T cell line [7]): 320 µM; IC50 (791T cell line [8]): > 0.5 µg/mL and > 1.5 µM; IC50 (791T cell line [9]): > 30 µM; IC50 (791T cell line [10]): > 10 µg/mL; IC50 (T-24 [11]): > 0.5 µg/mL and > 1.5 µM; IC50 (T-24 [12]): > 10 µg/mL and > 30 µM
3 | NC[C@H]1O[C@@H](n2cc(F)c(=O)[nH]c2=O)C[C@@H]1O |  |  | 26 µg/mL and 107 µM | 
4 | O=c1[nH]cc(F)c(=O)[nH]1 [FLUOROURACIL] | 0.7 µg/mL and 5.5 µM | 0.5 µg/mL and 4.1 µM | 0.3 µg/mL and 2 µM | 
5 | O=C(O)[C@H]1O[C@@H](n2cc(F)c(=O)[nH]c2=O)C[C@@H]1O |  |  | 10 µg/mL and 41 µM | 
6 | O=C(O)c1ccc(NC(=O)[C@H]2O[C@@H](n3cc(F)c(=O)[nH]c3=O)C[C@@H]2O)cc1 |  | 100 µg/mL and 263 µM |  | IC50 (791T cell line [13]): > 100 µg/mL and > 300 µM; IC50 (791T cell line [14]): > 1 µg/mL and > 2.6 µM; IC50 (791T cell line [15]): > 3 µg/mL and > 7.9 µM; IC50 (T-24 [16]): > 1 µg/mL and > 2.6 µM; IC50 (T-24 [17]): > 3 µg/mL and > 7.9 µM
7 | CCOC(=O)CCC(=O)NC[C@H]1O[C@@H](n2cc(F)c(=O)[nH]c2=O)C[C@@H]1O | > 100 µg/mL and > 280 µM | > 100 µg/mL and > 280 µM |  | 
8 | CCOC(=O)c1ccc(NC(=O)[C@H]2O[C@@H](n3cc(F)c(=O)[nH]c3=O)C[C@@H]2O)cc1 |  |  |  | IC50 (791T cell line [13]): > 100 µg/mL and > 300 µM; IC50 (T-24 [18]): > 100 µg/mL and > 300 µM
9 | O=c1[nH]c(=O)n([C@H]2C[C@H](O)[C@@H](CO)O2)cc1F [FLOXURIDINE] | 0.8 µg/mL and 3.2 µM | 1 µg/mL and 4.1 µM | 0.1 µg/mL and 400 nM | 
10 | CCCCNC(=O)/C=C/C(=O)NC[C@H]1O[C@@H](n2cc(F)c(=O)[nH]c2=O)C[C@@H]1O | > 100 µg/mL and > 300 µM | > 100 µg/mL and > 300 µM |  | 
